# Most compounds without a hit are left out; they make up all but 3.7% or so of the library.
# Mdm2-MdmX inh: inhibitors of human Mdm2-MdmX association, primary screen, cell-based, luminescence, split luciferase, SaOS-2, uHTS | AID 485346, 2010 | SaOS-2 split-luciferase Mdm2/MdmX complementation | inhibition, % at 8 µM | Protein Mdm4 (Homo sapiens) + E3 ubiquitin-protein ligase Mdm2 (Homo sapiens), … | 330,000 compounds, 3% hits;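 active = inhibition of at least 50% at 8 µM in the primary screen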
# Target sequence (O15151 whole entry, looked up): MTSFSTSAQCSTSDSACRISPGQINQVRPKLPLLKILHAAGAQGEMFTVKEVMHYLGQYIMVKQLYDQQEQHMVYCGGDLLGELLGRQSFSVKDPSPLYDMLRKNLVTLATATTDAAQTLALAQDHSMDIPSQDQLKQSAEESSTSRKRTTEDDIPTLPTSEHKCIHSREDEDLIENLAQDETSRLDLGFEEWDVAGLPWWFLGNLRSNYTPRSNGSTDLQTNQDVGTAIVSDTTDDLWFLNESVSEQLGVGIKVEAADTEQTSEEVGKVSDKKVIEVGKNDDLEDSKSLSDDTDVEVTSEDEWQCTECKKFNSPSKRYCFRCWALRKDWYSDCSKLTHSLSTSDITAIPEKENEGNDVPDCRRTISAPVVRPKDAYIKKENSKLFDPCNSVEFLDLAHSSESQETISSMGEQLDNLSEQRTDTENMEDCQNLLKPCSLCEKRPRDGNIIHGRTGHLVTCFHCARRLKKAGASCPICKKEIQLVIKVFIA
# Target sequence (Q00987 whole entry, looked up): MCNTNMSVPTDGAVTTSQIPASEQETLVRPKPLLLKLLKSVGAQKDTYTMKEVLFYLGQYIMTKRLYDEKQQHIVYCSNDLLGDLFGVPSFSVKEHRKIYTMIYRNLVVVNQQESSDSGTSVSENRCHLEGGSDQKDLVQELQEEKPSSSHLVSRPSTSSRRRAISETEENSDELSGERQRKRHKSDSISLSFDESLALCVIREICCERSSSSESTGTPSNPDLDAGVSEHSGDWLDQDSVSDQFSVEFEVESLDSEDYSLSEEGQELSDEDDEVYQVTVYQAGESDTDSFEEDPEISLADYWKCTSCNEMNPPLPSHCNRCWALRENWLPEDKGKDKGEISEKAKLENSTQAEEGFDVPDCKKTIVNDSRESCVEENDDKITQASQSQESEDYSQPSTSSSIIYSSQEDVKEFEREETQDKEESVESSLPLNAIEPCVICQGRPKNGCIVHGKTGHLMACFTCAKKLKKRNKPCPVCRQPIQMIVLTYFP
# B2AR ag: beta2AR agonists driving receptor internalization, primary screen, cell-based, FAP fluorogen, flow cytometry. Beta-2 adrenergic receptor (Homo sapiens), P07550. Am2.2-beta2AR cells. response, % (concentration not given with the values). 340,000 compounds, 0.43% hits;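 active = response above a set limit, near 3 SD of response in nonfluorescent compounds, cut at about 42% in these data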
# MDM2 E3 inh: MDM2-luciferase reporter signal enhancers, primary screen, MDM2 E3 ligase inhibitor project, cell-based, luminescence, 1536-well. E3 ubiquitin-protein ligase Mdm2 (Homo sapiens), Q00987. cell-based MDM2 ubiquitination luciferase reporter, 2 h; 0 = plate control, 100 = twice control, blank-subtracted. signal enhancement, % at 5 µM. 210,000 compounds, 0.11% hits. AID 1230, 2008;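 active = signal enhancement of 30% or more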;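 also: luminescence tracks abundance of the self-degrading MDM2-luciferase fusion protein; higher signal means inhibition of MDM2 E3 ligase activity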
#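 Buffer or medium: Cells held in DMEM | Assay system: Stable mammalian line carrying autodegrading MDM2–luciferase fusion reporter | Quantity: 2000 cells/well | Times: 4 h settle plus 2 h compound, 37 °C | Doses: One concentration, 5 µM, with 0.2% DMSO | Technique: Luminescence with SteadyLite reagent, 15 min at room temperature | Benchmarks: Plate controls and plate blanks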
# UPR CHOP act: activators of apoptotic CHOP UPR arm, primary screen, cell-based, CHO-CHOP luciferase reporter, luminescence, uHTS. UPR activation; percent of tunicamycin response over DMSO baseline. activation, % at 10 µM. 330,000 compounds, 0.34% hits;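 active = at 10 µM dose, activation of 40% or more, normalized to positive control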;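 also: 100% = tunicamycin at 10 µg/mL and 0% = DMSO alone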
#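 Material: CHO-CHOP cells, stable luciferase reporter of PERK-eIF2a-CHOP signalling; quantity: 500 reporter cells seeded per well; buffer or medium: F12 medium containing 10% fetal bovine serum; compound: one dose, 10 µM in 0.5% DMSO; incubation: 6 h compound treatment, 37 °C; measured by: Steady-Glo luciferase luminescence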
# XBP1 UPR activ: activators of adaptive XBP1 UPR arm, primary screen, cell-based, CHO-XBP1 luciferase reporter, luminescence, uHTS | IRE1-XBP1 UPR activation; percent of tunicamycin response, DMSO as zero | AID 463104, 2010 | activation, % at 20 µM | 330,000 compounds, 0.33% hits;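 active = versus positive control, 20 µM dose yields 30% or more activation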;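 also: 100% = tunicamycin at 10 µg/mL and 0% = DMSO only wells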
#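 Material: CHO cell line with stable XBP1 luciferase reporter; schedule: 16-18 h cell attachment at 37 °C, then 6 h compound exposure; signal: glow luminescence from Steady-Glo reagent; medium: serum-containing F12 medium, 10% FBS; benchmarks: tunicamycin 10 µg/mL and vehicle-only wells; read-out: percent activation relative to tunicamycin reference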
# Dynein cargo inh: inhibitors of GR-EGFP nuclear translocation, primary screen, dynein cargo transport inhibitor project, imaging, high-content, 3617.4 mouse cells | test concentration mostly 20 µM; stimulated with dexamethasone, 1 µM; hits give low values | z-score, hits read low | 220,000 compounds, 0.47% hits | AID 1381, 2008;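 active = plate z-score of nuclear minus cytoplasmic receptor signal below a set negative limit, without overly bright fluorescence or cell loss, cut at about -3.5 in these data, passing the limit was not always enough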;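 also: z-score of nuclear minus cytoplasmic ring GR-EGFP intensity difference per well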
#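 Schedule: 48 h induction, then 1 h compound, then 30 min agonist, 37 °C. Buffer or medium: tetracycline-free induction medium containing charcoal-stripped FBS. Reagent: 1.0 µM final dexamethasone stimulus. Evaluation: nuclear versus cytoplasmic GR-EGFP signal, averaged per well. Signal: high-content fluorescence imaging after fixation.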
# UPR XBP1 confirm: IRE1-XBP1 UPR arm activators, confirmation, cell-based, CHO-XBP1 luciferase reporter, luminescence, single concentration; shares compounds with XBP1 UPR activ; AID 485299, 2010; activation, % at 20 µM; 1,000 compounds, 63% hits;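 active = reporter signal at least 30% of the positive control's activation in two or more of four replicate wells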;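 also: plate controls were DMSO negative control for no effect and tunicamycin 10 µg/mL positive control for full effect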
# Mdm2 MdmX conf: Mdm2-MdmX complex disruptors, retested hits, confirmation, luminescence, single concentration | shares compounds with Mdm2-MdmX inh | 10,000 compounds, 55% hits | inhibition, % at 8 µM | Mdm2-MdmX binding, luminescent assay; in the data active = inhibition above about 40%
# Full FLuc ctr: full-length luciferase signal inhibition, confirmation, counter-screen for Mdm2/MdmX interaction inhibitor project, cell-based, single concentration, SaOS-2; shares compounds with Mdm2-MdmX inh; SaOS-2 full-length luciferase counterscreen, luminescence; inhibition, % at 8 µM; 6,200 compounds, 77% hits; AID 504607, 2011;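 active = mean inhibition at 8 µM reaching about 37%, which flags the compound as non-specific, limit read from the data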;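 also: p53-null SaOS-2 cells with luciferase driven by a doxycycline-inducible promoter; compound on cells about two nights before reading with doxycycline added after day one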
# * marks the source's active call; other numbers are inactive results; nt = no result shown.
SMILES,Mdm2-MdmX inh,B2AR ag,MDM2 E3 inh,UPR CHOP act,XBP1 UPR activ,Dynein cargo inh,UPR XBP1 confirm,Mdm2 MdmX conf,others
O=C(NCC1CC1)c1cccc2c1C(=O)c1ccc(-c3ccc(OC(F)(F)F)cc3)cc1S2(=O)=O,66*,0,nt,20,41*,nt,42*,8,
CC(C)CC(NC(=O)c1ccc(Cl)cc1)C(=O)OCC(=O)c1ccc2c(c1)NC(=O)CO2 (stereo unspecified),95*,4,-11,37,49*,-0.32,99*,94*,Full FLuc ctr=17
Brc1ccc2c(c1)C(c1ccc(N3CCOCC3)cc1)=NNC(c1cccs1)=N2,59*,-9,10,3,88*,-0.1,81*,-5,
CCNc1nc(NCC)n2c(SC(C(=O)Nc3cc(Cl)cc(Cl)c3)c3ccccc3)nnc2n1 (stereo unspecified),95*,5,-9,15,90*,-0.34,25,-3,
CCc1sc(C(=O)Nc2nccs2)cc1C,-135,-1,nt,3,-3,nt,nt,nt,
COC(=O)c1[nH]c2c(c1C)C(=O)CC(c1ccc(OC)cc1)C2 (stereo unspecified),16,1,nt,4,-5,nt,nt,nt,
NS(=O)(=O)c1ccc(N/N=C/c2cn(-c3ccccc3)nc2-c2cccs2)c([N+](=O)[O-])c1,96*,38,-12,27,57*,-0.00051,62*,15,
c1ccc(N2CCN(Cc3nc4ccccc4[nH]3)CC2)nc1,-6,2,nt,4,-3,nt,nt,nt,
O=C(Nc1ccc(O)c2c(=O)cc(-c3cccc(Cl)c3)oc12)c1cccc(Cl)c1,81*,-20,-12,33,73*,0.69,70*,-9,
CN(Cc1ccon1)C(=O)C1CCN(C2CCN(CCCc3ccccc3)CC2)CC1,27,1,nt,2,0,nt,nt,nt,
OC(CNCCN1CCNCC1)Cc1ccccc1 (stereo unspecified),nt,-42,nt,nt,nt,nt,nt,nt,
COC(=O)C1CC(C(=O)OC)C2C(C(=O)OC)CC(C(=O)OC)C12 (stereo unspecified),nt,2,nt,nt,nt,nt,nt,nt,
C[C@H](CO)N1C[C@H](C)[C@@H](CN(C)C(=O)Nc2ccc(C(F)(F)F)cc2)Oc2c(NC(=O)Nc3ccccc3)cccc2C1=O,34,8,nt,1,-1,nt,nt,nt,
CCOC(=O)c1c(NC(C)=O)sc2c(OCC(O)CNC(C)(C)C)c(Br)ccc12 (stereo unspecified),100*,13,-1,1,62*,-4.2,111*,100*,Full FLuc ctr=54*
O=C(Nc1ccc([N+](=O)[O-])cc1)C(Cc1ccccc1)N1C(=O)c2cccc3cccc(c23)C1=O (stereo unspecified),63*,5,-1,24,42*,-0.42,46*,35,
Cc1c(C(=O)Nc2nccs2)oc2ccc(Br)cc12,-124,1,nt,17,48*,nt,79*,nt,
COC(=O)c1ccc(OCC2c3cc(OC)c(OC)cc3CCN2C(C)=O)cc1 (stereo unspecified),-1,-2,-14,-2,-1,0.78,nt,nt,
Cc1cc(NC(=O)c2cc(-c3ccncc3)nc3c(C)cccc23)no1,61*,-9,-35,8,153*,0.048,184*,49*,Full FLuc ctr=53*
C/C(=N/NC(=O)c1ccc(Cl)s1)c1ccc(NC(=O)COc2ccc(Cl)cc2)cc1,78*,13,1,20,37*,-0.23,53*,6,
O=C(CN1CCN(c2cccc(C(F)(F)F)c2)CC1)N(C1CCCC1)C1CCS(=O)(=O)C1 (stereo unspecified),14,-2,nt,3,2,nt,nt,nt,
Cc1ccc(C(=O)N2N=C(c3ccc(Br)cc3)CC2c2ccccc2O)cc1 (stereo unspecified),75*,2,nt,5,40*,nt,41*,2,
O=C(c1ccco1)N1CCN(C(=O)c2cnn3c2NC(c2cccs2)CC3C(F)(F)F)CC1 (stereo unspecified),12,-2,0,0,-3,-0.4,nt,nt,
CC12CCC(=O)N1C(C(=O)Nc1cccc(F)c1)CS2 (stereo unspecified),27,-10,nt,1,-1,nt,nt,nt,
COC(=O)C1CCN(C(=O)CN2C(=O)NC3(CCC(C)CC3)C2=O)CC1 (stereo unspecified),7,4,nt,1,3,nt,nt,nt,
O=[N+]([O-])c1ccc(-c2nc(Nc3cccc(O)c3)c3ccccc3n2)cc1,82*,25,nt,5,34*,nt,20,7,
SMILES,Mdm2-MdmX inh,B2AR ag,MDM2 E3 inh,UPR CHOP act,XBP1 UPR activ,Dynein cargo inh,UPR XBP1 confirm,Mdm2 MdmX conf,others
Nc1nc(SCc2ccc(Cl)cc2Cl)nc2nc3c(cc12)CCCC3,57*,-20,-7,3,59*,1.2,133*,25,
CCOc1ccc(N(CC(=O)N2CCOCC2)S(=O)(=O)c2ccc(Cl)cc2)cc1,-2,-12,nt,1,-3,nt,nt,nt,
O=C(c1cccc(NC2=NC3CS(=O)(=O)CC3S2)c1)N1CCN(c2cccc(Cl)c2)CC1 (stereo unspecified),-6,2,nt,1,-2,nt,nt,nt,
COc1ccc(-c2csc(NC(=S)NC(=O)/C=C/c3ccco3)n2)cc1Br,85*,35,-1,18,202*,-0.064,201*,65*,Full FLuc ctr=59*
O=C(Oc1ccc(F)cc1C(=O)/C=C/c1cccs1)c1cccc([N+](=O)[O-])c1,55*,10,nt,8,38*,-0.87,83*,42*,Full FLuc ctr=48*
Cc1cccc(NC(=O)C(Cc2ccccc2)c2nn[nH]n2)c1C (stereo unspecified),8,3,nt,-1,-3,nt,nt,nt,
COc1cc2nc(SCC(=O)NCc3ccco3)n(Cc3ccc(Cl)cc3)c(=O)c2cc1OC,78*,1,-6,18,35*,-1.2,1,32,
O=C(COC(=O)Cc1n[nH]c(=O)c2ccccc12)Nc1ccc(Cl)cc1F,22,2,-5,-2,-3,-0.89,nt,nt,

# From PubChem BioAssay
